According to PubChem BioAssay:
Inconclusive results are not listed.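 How the source made its calls, unless noted: active means RAM network inhibition above 8.4% in each of two replicates, 3 SD over the compound average; inconclusive means above 8.4% inhibition in only one replicate; inactive means 8.4% inhibition or less in each replicate.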

Experiments:
[1] = S. cerevisiae growth inhibition in permissive medium (OD615), pilot counter-assay for S. cerevisiae lifespan shortening project, permissive growth control (AID 705;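 active means growth inhibition above 25% in both replicates, a cutoff set 3 SD above the mean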); settings: OD615, 24 h, at 10 µM, active compounds read high
Method in brief: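 System: engineered DeaD yeast; Medium: permissive raffinose/galactose medium; Compound dosing: 10 µM single dose, 0.25% DMSO; Incubation: 4 h cell pre-growth, 24 h exposure at 30 °C; Technique: OD at 615 nm; Evaluation: growth inhibition from lowered OD615 after 24 h.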

[2] = S. cerevisiae growth inhibition in restrictive medium, OD615, pilot screen, restrictive growth control, yeast lifespan reduction project (AID 706;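 active means growth inhibition above a set limit, 3 SD over mean compound inhibition, in both replicates, cut at about 43% in these data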;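 further: modified DeaD lifespan yeast strain shifted to restrictive glucose medium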); settings: OD615, 48 h, at 10 µM, active compounds read high
Method in brief: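 Material: modified S. cerevisiae; buffer or medium: CSMM-D glucose medium; doses: one concentration, 10 µM final, 0.25% DMSO; incubation: 48 h compound exposure at 30 °C; detection: optical density at 615 nm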

[3] = doxorubicin toxicity protection in MRP-1 cells – H69AR cells, CellTiter-Glo, duplicate, MRP-1 activator project, pilot screen (AID 807;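 active means viability increase at or above a cutoff of the median across tested compounds plus 3 SD, cut at about 8.5% in these data, passing the limit was not always enough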;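 further: compound pretreatment 18-22 h then 72 h combined with doxorubicin; 0% = doxorubicin alone and 100% = vehicle without doxorubicin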); settings: H69AR viability with doxorubicin, CellTiter-Glo luminescence; at 10 µM; active compounds read high
[4] = viability of HCT116 without oncogenic beta-catenin – human colon tumor cells, pilot screen (AID 823;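 active means cell viability at or below a set limit in both duplicate runs, the limit being the all-compound median minus 4 SD, cut at about 23% in these data, passing the limit was not always enough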;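 further: 0% = wells killed by 20 µM Hyamine and 100% = untreated DMSO cell wells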); settings: HCT116 beta-catenin knockout viability, CellTiter-Glo, 60 h; at 10 µM; active compounds read low
[5] = viability of PTEN-null HCT116 cells – cell-based, HCT116 clonal line, CellTiter-Glo, pilot screen (AID 824;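 active means viability at or below 27.92% in each of two runs, the all-compound median minus 4 SD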;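 further: 0% = 20 µM Hyamine control and 100% = vehicle cell control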); settings: HCT116 PTEN-deleted viability, 60 h, at 10 µM, active compounds read low
[6] = RAM pathway blockade in budding yeast – dse1pr::URA3 reporter, 5-FOA selection, pilot screen (AID 869;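 active means inhibition over a set limit, the all-compound mean plus 3 SD, in both replicate runs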;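 further: 0% = DMSO wells with no growth and 100% = 10 µM 1-NA-PP1 with full growth; RAM network block rescues cells from 5-FOA so hits raise OD615 growth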); settings: S. cerevisiae dse1pr::URA3 5-FOA growth, OD615, 2 d; at 10 µM; active compounds read high; strain carries analog-sensitive mutant Cbk1 kinase
[7] = RAM signaling pathway blockade in yeast – S. cerevisiae, Pdr1DBD-CYC8 efflux-inhibited sensitized strain, primary screen (AID 1298);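 further: 0% = DMSO untreated cells without growth and 100% = 10 µM 1-NA-PP1 full growth; higher means more yeast growth rescued from 5-FOA killing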; settings: S. cerevisiae cbk1-as DSE1-URA3 strain, 5-FOA growth OD615, 2 d; at 50 µM; active compounds read high

Cc1oc(-c2ccc(Cl)cc2)nc1CS(=O)CC(=O)NCCN1CCCC1 (configuration not stated)
inactive: growth inhibition [1] -4.58% | growth inhibition [2] -1.17% | viability increase [3] -1.14% | viability [4] 91.1% | viability [5] 91.4% | inhibition [6] 1.06% | RAM network inhibition [7] 8.14%

O=C1CN(C(=O)COc2ccccc2)CCN1
inactive: growth inhibition [1] -14.3% | growth inhibition [2] -15.5% | viability increase [3] -1.4% | viability [4] 99.3% | viability [5] 96.8% | inhibition [6] 1.35% | RAM network inhibition [7] -0.43%

CCc1cccc(NC(=O)CCS(=O)(=O)c2cccc3nonc23)c1
inactive: growth inhibition [1] 0.64% | growth inhibition [2] -9.32% | viability increase [3] -1.95% | viability [4] 93.8% | viability [5] 95.3% | inhibition [6] 0.47% | RAM network inhibition [7] 2.79%

CCOc1ccc(N(CC(=O)NC2CCCC2)S(=O)(=O)c2c(C)noc2C)cc1
inactive: growth inhibition [1] -12.7% | growth inhibition [2] -2.85% | viability increase [3] -2.27% | viability [4] 97.4% | viability [5] 94.9% | inhibition [6] 3.61% | RAM network inhibition [7] 8.02%

C(=N\c1nccs1)/c1cccnc1
inactive: growth inhibition [1] -7.2% | growth inhibition [2] -11.4% | viability increase [3] -0.86% | viability [4] 108% | viability [5] 100% | inhibition [6] 0.235% | RAM network inhibition [7] 2.23%

CCOc1ccc(C2CC(c3cccc(OC)c3)Nc3ncnn32)cc1 (configuration not stated)
inactive: growth inhibition [1] -2.08% | growth inhibition [2] -1.26% | viability increase [3] -0.82% | viability [4] 94% | viability [5] 90% | inhibition [6] 1.15% | RAM network inhibition [7] 1.4%

COc1cccc(NC(=O)Cn2cnc3sc(C)c(S(=O)(=O)N4CCN(C)CC4)c3c2=O)c1
inactive: growth inhibition [1] -17.7% | growth inhibition [2] -24.1% | viability increase [3] -1.93% | viability [4] 89% | viability [5] 83.2% | inhibition [6] 1.76% | RAM network inhibition [7] 1.09%

O=[n+]1c2c(n([O-])c3c1CCCC3)CCCCC2
inactive: growth inhibition [1] -3.03% | growth inhibition [2] -9.11% | viability increase [3] 0.93% | viability [4] 102% | viability [5] 99.5% | inhibition [6] 0.345% | RAM network inhibition [7] -0.51%

COc1ccc(-n2c(Cc3cccn3C)nnc2SCC(=O)Nc2ccccc2C)cc1
inactive: growth inhibition [1] -11.6% | growth inhibition [2] 11.1% | viability increase [3] -2.39% | viability [4] 86% | viability [5] 81.7% | inhibition [6] 1.33% | RAM network inhibition [7] 7.38%

O=C1CC(c2ccc(Cl)c(Cl)c2)CC(O)=C1C=NCCN1CCNCC1 (configuration not stated)
inactive: growth inhibition [1] -11.8% | growth inhibition [2] -7.73% | viability increase [3] -1.07% | viability [4] 90.4% | viability [5] 96.6% | inhibition [6] 0.46% | RAM network inhibition [7] -1.78%

Cc1ccc2c(c1)c(C)c(C)n2CC(O)CN1CCCCC1C (configuration not stated)
inactive: growth inhibition [1] -9.72% | growth inhibition [2] -9.14% | viability increase [3] -4.02% | viability [4] 72.2% | viability [5] 79.6% | inhibition [6] 0.91% | RAM network inhibition [7] 2.28%

Cc1nc(=O)c(-c2ccccc2)c(C)n1CC1CCCO1 (configuration not stated)
inactive: growth inhibition [1] -7.12% | growth inhibition [2] -9.15% | viability increase [3] -2.44% | viability [4] 99.8% | viability [5] 96.4% | inhibition [6] 1.38% | RAM network inhibition [7] 0.16%

OC(COc1ccccc1)Cn1cc(Br)cn1 (configuration not stated)
inactive: growth inhibition [1] -3.63% | growth inhibition [2] -8.39% | viability increase [3] -0.64% | viability [4] 106% | viability [5] 96.1% | inhibition [6] 1.23% | RAM network inhibition [7] 0.93%

NC(=O)c1ccc(N2CCCCC2)c(N2C(=O)C3C4C=CC(C4)C3C2=O)c1 (configuration not stated)
inactive: growth inhibition [1] 0.39% | growth inhibition [2] -4.49% | viability increase [3] -2.98% | viability [4] 101% | viability [5] 92.6% | inhibition [6] 0.92% | RAM network inhibition [7] 3.75%

CCCOC(=O)CC1C(=O)NCCN1Cc1ccc(F)cc1 (configuration not stated)
inactive: growth inhibition [1] -12.3% | growth inhibition [2] -6.77% | viability increase [3] -1.04% | viability [4] 104% | viability [5] 98.3% | inhibition [6] 2.83% | RAM network inhibition [7] 1.73%

CCCC(=O)c1cc(F)c(N2CCN(S(=O)(=O)c3ccccc3)CC2)cc1C
inactive: growth inhibition [1] -7.04% | growth inhibition [2] -27.6% | viability increase [3] 1.53% | viability [4] 90.3% | viability [5] 88.5% | inhibition [6] 3.01% | RAM network inhibition [7] 3.18%

Cc1c(NS(=O)(=O)c2ccccc2)cc(Cl)c(O)c1C
inactive: growth inhibition [1] -9.11% | growth inhibition [2] -4.86% | viability increase [3] -5.19% | viability [4] 90.9% | viability [5] 93.5% | inhibition [6] 0.695% | RAM network inhibition [7] 6.75%

Cc1ccnc(NC2c3ccccc3C(=O)N2Cc2ccccc2Cl)c1 (configuration not stated)
inactive: growth inhibition [1] 4.26% | growth inhibition [2] 2.1% | viability increase [3] -3.54% | viability [4] 73% | viability [5] 86.8% | inhibition [6] 2.44% | RAM network inhibition [7] 3.54%

O=C(c1ccc(S(=O)(=O)N2CCCCC2)cc1)N1CCN=C1SCc1cccnc1
inactive: growth inhibition [1] -1.57% | growth inhibition [2] -2.72% | viability increase [3] 1.27% | viability [4] 89.4% | viability [5] 89.3% | inhibition [6] 1.77% | RAM network inhibition [7] 4.85%

CCOC(=O)c1sc2nc(NC(=O)c3cccs3)sc2c1C
inactive: growth inhibition [1] 5.51% | growth inhibition [2] -2.37% | viability increase [3] -1.92% | viability [4] 92.5% | viability [5] 87.4% | inhibition [6] -0.28% | RAM network inhibition [7] -0.16%

O=C(c1cc2ccccn2n1)N1CCN(Cc2ccccc2)CC1
inactive: growth inhibition [1] 1.21% | growth inhibition [2] 7.58% | viability increase [3] -0.74% | viability [4] 104% | viability [5] 87.7% | inhibition [6] 0.99% | RAM network inhibition [7] 2.76%

O=C(O)c1cnn2c1NC(c1cccs1)CC2C(F)(F)F (configuration not stated)
inactive: growth inhibition [1] -22.6% | growth inhibition [2] -21.6% | viability increase [3] 0.98% | viability [4] 96.8% | viability [5] 104% | inhibition [6] 1.5% | RAM network inhibition [7] 4.4%

CCN(CC)S(=O)(=O)c1cc(C(=O)Oc2ccccc2OC)ccc1OC
inactive: growth inhibition [1] 4.58% | growth inhibition [2] 2.38% | viability increase [3] -0.11% | viability [4] 86.1% | viability [5] 85.6% | inhibition [6] 1.38% | RAM network inhibition [7] 3.93%

CC1(C)CC(=O)C2=C(C1)OC(N)=C(C#N)C2c1ccc(OC(=O)N2CCOCC2)cc1 (configuration not stated)
inactive: growth inhibition [1] -8.71% | growth inhibition [2] -10.3% | viability increase [3] -1.1% | viability [4] 100% | viability [5] 105% | inhibition [6] 1.12% | RAM network inhibition [7] 0.1%

CCOC(=O)Cn1c(=O)oc2cc(S(=O)(=O)N3CCCc4ccccc43)ccc21
inactive: growth inhibition [1] -8.26% | growth inhibition [2] -5.77% | viability increase [3] -1.08% | viability [4] 88.2% | viability [5] 96% | inhibition [6] 2.77% | RAM network inhibition [7] 6.73%

COc1ccccc1N(CC(O)CN1C(=O)NC(C)(C)C1=O)S(=O)(=O)c1ccc(C)cc1 (configuration not stated)
inactive: growth inhibition [1] -7.72% | growth inhibition [2] -4.29% | viability increase [3] -0.66% | viability [4] 101% | viability [5] 99.9% | inhibition [6] 1.41% | RAM network inhibition [7] 5.03%

C=CCn1c(=O)c(C(=O)Nc2ccccc2OC)c(O)c2ccccc21
inactive: growth inhibition [1] 1.44% | growth inhibition [2] -2.46% | viability increase [3] -2.69% | viability [4] 104% | viability [5] 90.1% | inhibition [6] 2.31% | RAM network inhibition [7] 1.39%

CCc1nnc(NC(=O)C(C)Sc2ccccc2)s1 (configuration not stated)
inactive: growth inhibition [1] 6.98% | growth inhibition [2] 18.9% | viability increase [3] 1.53% | viability [4] 99.3% | viability [5] 98.1% | inhibition [6] 1.98% | RAM network inhibition [7] -0.83%

CCSc1nnc(Cc2cc(=O)[nH]c(=O)[nH]2)n1-c1cccc(C)c1
inactive: growth inhibition [1] -8.16% | growth inhibition [2] -4.58% | viability increase [3] -1.79% | viability [4] 105% | viability [5] 94.3% | inhibition [6] 1.77% | RAM network inhibition [7] 0.26%

COc1ccc(C(=O)N2CCC(C(=O)Nc3cccc(C)c3)CC2)cc1OC
inactive: growth inhibition [1] -0.875% | growth inhibition [2] -15.3% | viability increase [3] -2.37% | viability [4] 106% | viability [5] 96.7% | inhibition [6] 0.29% | RAM network inhibition [7] 2.75%

Cc1cccc(-n2ncc3c(NC(C)C)ncnc32)c1
inactive: growth inhibition [1] 5.47% | growth inhibition [2] 3.18% | viability increase [3] -0.3% | viability [4] 101% | viability [5] 84.3% | inhibition [6] 0.87% | RAM network inhibition [7] -0.57%

CCCCSc1nc2c(cnn2-c2ccc(C)c(C)c2)c(=O)[nH]1
inactive: growth inhibition [1] -3.77% | growth inhibition [2] 8.57% | viability increase [3] -6.91% | viability [4] 59.1% | viability [5] 59.5% | inhibition [6] 1.05% | RAM network inhibition [7] 5.36%

COc1cc(NC(=O)c2cc3c(C)nc4ccccc4c3o2)cc(OC)c1OC
inactive: growth inhibition [1] 7.32% | growth inhibition [2] 13.2% | viability increase [3] -5.18% | viability [4] 86.2% | viability [5] 86.7% | inhibition [6] 0.93% | RAM network inhibition [7] 0.97%

COC(=O)Cn1c(CN2CCc3ccccc3C2)nc2c1c(=O)n(C)c(=O)n2C
inactive: growth inhibition [1] -4.78% | growth inhibition [2] 0.56% | viability increase [3] -1.18% | viability [4] 95.6% | viability [5] 96.2% | inhibition [6] 1.31% | RAM network inhibition [7] 8.74%

CCOC(=O)C1CCCN(C(=O)c2ccc(CNc3c(N4CCC(C)CC4)c(=O)c3=O)cc2)C1 (configuration not stated)
inactive: growth inhibition [1] -16.1% | growth inhibition [2] -24.3% | viability increase [3] 0.29% | viability [4] 102% | viability [5] 98.9% | inhibition [6] 2.57% | RAM network inhibition [7] 4.84%

CCCCCCn1c(SCCOC)nc2c1c(=O)[nH]c(=O)n2C
inactive: growth inhibition [1] -2.79% | growth inhibition [2] -3.65% | viability increase [3] -0.71% | viability [4] 90.2% | viability [5] 85% | inhibition [6] 1.88% | RAM network inhibition [7] 9.09%
